Measurements from ChEMBL document CHEMBL1155284, “Synthesis and antibacterial activity of some new thiadiaza/triazaphospholes, thiadiaza/triaza/tetrazaphosphinines and thiadiaza/tetrazaphosphepines containing 1,2,4-triazinone moiety” (Eur J Med Chem, 2009).
≈ marks a conversion by molar mass, not a printed value.

Legend:
[1] = test system: Staphylococcus epidermidis; test: Antimicrobial activity against Staphylococcus epidermidis MTCCB 1824 after 24 hrs by tube dilution technique; assay type: functional; conditions: MTCCB 1824, 24 h
Outline: (§1)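 Tube dilution in nutrient broth at 3.12, 6.25, 12.5, 25 and 50 µg/mL. Each tube received 100 µL of standardized bacterial suspension (10^7 cell/mL). Tubes were incubated at 37 °C for 24 h. MIC was the lowest concentration that maintained or reduced inoculum viability.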

[2] = test system: Escherichia coli; test: Antimicrobial activity against Escherichia coli MTCCB 1652 at 100 ug/mL after 16 to 20 hrs by disk diffusion method; assay type: functional; conditions: read-out: DIZ
Outline: (§2)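 Nutrient agar disc diffusion with compounds at 100 µg/mL and DMSO as blank. Plates were incubated 16–20 h at 37 °C, then inhibition zone diameter was measured. Zones of 12 mm or less were scored resistant, 13–17 mm moderate, and 18 mm or more maximum inhibition.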

[3] = test system: Staphylococcus aureus; test: Antimicrobial activity against Staphylococcus aureus MTCCB 737 at 100 ug/mL after 16 to 20 hrs by disk diffusion method; assay type: functional; conditions: read-out: DIZ; outline: as §2
[4] = test system: Pseudomonas aeruginosa; test: Antimicrobial activity against Pseudomonas aeruginosa ATCC 27853 at 100 ug/mL after 16 to 20 hrs by disk diffusion method; assay type: functional; conditions: read-out: DIZ; outline: as §2
[5] = test system: Staphylococcus aureus; test: Antimicrobial activity against Staphylococcus aureus MTCCB 737 after 24 hrs by tube dilution technique; assay type: functional; conditions: MTCCB 737, 24 h; outline: as §1
[6] = test system: Pseudomonas aeruginosa; test: Antimicrobial activity against Pseudomonas aeruginosa ATCC 27853 after 24 hrs by tube dilution technique; assay type: functional; conditions: ATCC 27853, 24 h; outline: as §1
[7] = test system: Staphylococcus epidermidis; test: Antimicrobial activity against Staphylococcus epidermidis MTCCB 1824 at 100 ug/mL after 16 to 20 hrs by disk diffusion method; assay type: functional; conditions: read-out: DIZ; outline: as §2
[8] = test system: Escherichia coli; test: Antimicrobial activity against Escherichia coli MTCCB 1652 after 24 hrs by tube dilution technique; assay type: functional; conditions: MTCCB 1652, 24 h; outline: as §1
[9] = test system: Staphylococcus aureus; test: Antimicrobial activity against Staphylococcus aureus MTCCB 737 at 30 ug/mL after 16 to 20 hrs by disk diffusion method; assay type: functional; conditions: read-out: DIZ
Outline: (§3)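 Nutrient agar disc diffusion with the reference drug tetracycline at 30 µg/mL and DMSO as blank. Plates were incubated 16–20 h at 37 °C, then inhibition zone diameter was measured. Zones of 12 mm or less were scored resistant, 13–17 mm moderate, and 18 mm or more maximum inhibition.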

[10] = test system: Escherichia coli; test: Antimicrobial activity against Escherichia coli MTCCB 1652 at 30 ug/mL after 16 to 20 hrs by disk diffusion method; assay type: functional; conditions: read-out: DIZ; outline: as §3
[11] = test system: Pseudomonas aeruginosa; test: Antimicrobial activity against Pseudomonas aeruginosa ATCC 27853 at 30 ug/mL after 16 to 20 hrs by disk diffusion method; assay type: functional; conditions: read-out: DIZ; outline: as §3
[12] = test system: Pseudomonas aeruginosa; test: Antimicrobial activity against Pseudomonas aeruginosa ATCC 27853
[13] = test system: Staphylococcus epidermidis; test: Antimicrobial activity against Staphylococcus epidermidis MTCCB 1824 at 30 ug/mL after 16 to 20 hrs by disk diffusion method; assay type: functional; conditions: read-out: DIZ; outline: as §3
[14] = test system: Artemia salina; test: (§4) Toxicity against Artemia salina larvae after 24 hrs; assay type: organism-based; conditions: in vivo, 24 h
Outline: (§5)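 Brine shrimp lethality test. Artemia salina eggs were hatched 48 h at 37 °C in filtered sea salt solution (38 g/L) with constant oxygen to give nauplii. Stock was 10 mg compound in 2 mL DMSO, diluted to 80, 40, 20, 10 and 5 µg/mL in triplicate vials, about 10 nauplii each, with a DMSO control. LC50 is the mean of three values.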

[15] = as §4; assay type: organism-based; conditions: in vivo; outline: as §5

Row | Compound | MIC [1] [µg/mL] | zone of inhibition at 100 µg/mL [2] [mm] | zone of inhibition at 100 µg/mL [3] [mm] | zone of inhibition at 100 µg/mL [4] [mm] | MIC [5] [µg/mL] | MIC [6] [µg/mL] | zone of inhibition at 100 µg/mL [7] [mm] | MIC [8] [µg/mL] | zone of inhibition at 30 µg/mL [9] [mm] | zone of inhibition at 30 µg/mL [10] [mm] | zone of inhibition at 30 µg/mL [11] [mm] | diameter of the inhibition zone (DIZ) [12] [mm] | zone of inhibition at 30 µg/mL [13] [mm] | LC50 [14] [µg/mL] | LC50 at 24 h [15] [µg/mL]
1 | Cc1nnc(S)n(N)c1=O | 50 (≈ 316 µM) | 14 | 13 | 15 | 50 (≈ 316 µM) | 25 (≈ 158 µM) | 14 | 50 (≈ 316 µM) | – | – | – | – | – | – | –
2 | CN(C)[C@@H]1C(O)=C(C(N)=O)C(=O)[C@@]2(O)C(O)=C3C(=O)c4c(O)cccc4[C@@](C)(O)[C@H]3C[C@@H]12 [TETRACYCLINE] | 6.25 (≈ 14.1 µM) | – | – | – | 6.25 (≈ 14.1 µM) | 6.25 (≈ 14.1 µM) | – | 6.25 (≈ 14.1 µM) | 30 | 28 | 29 | 29 | 25 | – | –
3 | Cc1nnc2n(c1=O)N=C(c1ccccc1)CP(c1ccccc1)(c1ccccc1)(c1ccccc1)S2 | 12.5 (≈ 24 µM) | 16 | 21 | 19 | 25 (≈ 48 µM) | 50 (≈ 96 µM) | 19 | 50 (≈ 96 µM) | – | – | – | – | – | – | –
4 | Cc1nnc(NN)n(N)c1=O | 50 (≈ 320 µM) | 15 | 17 | 15 | 50 (≈ 320 µM) | 50 (≈ 320 µM) | 15 | 25 (≈ 160 µM) | – | – | – | – | – | – | –
5 | CC1=Nn2c(nnc(C)c2=O)SP1(c1ccccc1)(c1ccccc1)c1ccccc1 | 25 (≈ 56.2 µM) | 19 | 20 | 22 | 25 (≈ 56.2 µM) | 12.5 (≈ 28.1 µM) | 19 | 12.5 (≈ 28.1 µM) | – | – | – | – | – | – | –
6 | BLEOMYCIN | – | – | – | – | – | – | – | – | – | – | – | – | – | 0.41 | –
7 | Cc1nnc(N)n(N)c1=O | 25 (≈ 177 µM) | 14 | 16 | 13 | 25 (≈ 177 µM) | 50 (≈ 354 µM) | 15 | 50 (≈ 354 µM) | – | – | – | – | – | – | –
8 | Cc1nnc2n(c1=O)NP(=O)(c1ccccc1)S2 (stereo not drawn) | 25 (≈ 89.2 µM) | 21 | 20 | 23 | 25 (≈ 89.2 µM) | 12.5 (≈ 44.6 µM) | 17 | 12.5 (≈ 44.6 µM) | – | – | – | – | – | – | 7.85 (≈ 28 µM)
9 | CCOP1(=O)Sc2nnc(C)c(=O)n2NC1c1ccc(Cl)cc1 (stereo not drawn) | 6.25 (≈ 16.8 µM) | 15 | 27 | 20 | 6.25 (≈ 16.8 µM) | 25 (≈ 67.1 µM) | 23 | 50 (≈ 134 µM) | – | – | – | – | – | – | 13.8 (≈ 37.1 µM)
